Experimental data reported in ChEMBL document CHEMBL5303300, “EUbOPEN Chemogenomics Library - Multiplex” (2023).
Where “and” joins values, the source holds several entries; their conditions need not be identical. Identical values can stand only once.

Tested on: HEK-293T
Test: Multiplex assay against HEK293T
Assay type: toxicity, cell-based
Conditions: human, number of replicates 2
Outline: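 Hoechst33342, BioTracker Green Microtubule Cytoskeleton Dye, MitoTracker Red and Annexin V Alexa Fluor 680 were added to live cells at seeding, and imaging on a CQ1 microscope at 37°C and 5% CO2 followed compound addition. Gating by CellPathfinder machine learning separated cells into Hoechst high-intensity objects or normal cells, then normal cells into healthy, pyknosed or fragmented nuclei, then pyknosed cells into mitotic or apoptotic. Per cents of healthy-nucleus cells are reported for the tubulin, mitochondrial-mass and membrane-permeability phenotypes.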

[1] = 12 h, 1 µM, compound concentration 1 uM
[2] = 12 h, 10 µM, compound concentration 10 uM
[3] = 24 h, 1 µM, compound concentration 1 uM
[4] = 24 h, 10 µM, compound concentration 10 uM
[5] = 48 h, 1 µM, compound concentration 1 uM
[6] = 48 h, 10 µM, compound concentration 10 uM

CC(C)N(CCCCOCC(=O)NS(C)(=O)=O)c1cnc(-c2ccccc2)c(-c2ccccc2)n1 [SELEXIPAG]
Population Apoptotic (%) [1]: 50% and 55% | Population Fragmented Nuclei (%) [1]: 3% and 4% | Population Healthy Nuclei (%) [1]: 81% and 80% | Population Hoechst High Intensity Objects (%) [1]: 8% and 6% | Population Membrane Permeable-Phenotype (%) [1]: 2% | Population Mitochondria Different-Phenotype (%) [1]: 17% and 14% | Population Mitotic Cells (%) [1]: 49% and 44% | Population Normal (%) [1]: 91% and 93% | Population Pyknosed Nuclei (%) [1]: 14% and 15% | Population Tubulin-Different-Phenotype (%) [1]: 52% and 41% | Total Cell Count [1]: 669 and 660 | Population Apoptotic (%) [2]: 58% and 64% | Population Fragmented Nuclei (%) [2]: 5% and 6% | Population Healthy Nuclei (%) [2]: 80% and 81% | Population Hoechst High Intensity Objects (%) [2]: 9% and 10% | Population Membrane Permeable-Phenotype (%) [2]: 1% and 0% | Population Mitochondria Different-Phenotype (%) [2]: 14% and 15% | Population Mitotic Cells (%) [2]: 41% and 35% | Population Normal (%) [2]: 90% and 89% | Population Pyknosed Nuclei (%) [2]: 14% and 11% | Population Tubulin-Different-Phenotype (%) [2]: 51% and 44% | Total Cell Count [2]: 616 and 713 | Population Apoptotic (%) [3]: 46% and 55% | Population Fragmented Nuclei (%) [3]: 6% and 7% | Population Healthy Nuclei (%) [3]: 83% and 81% | Population Hoechst High Intensity Objects (%) [3]: 7% and 8% | Population Membrane Permeable-Phenotype (%) [3]: 2% and 1% | Population Mitochondria Different-Phenotype (%) [3]: 4% and 3% | Population Mitotic Cells (%) [3]: 53% and 45% | Population Normal (%) [3]: 92% and 91% | Population Pyknosed Nuclei (%) [3]: 9% and 11% | Population Tubulin-Different-Phenotype (%) [3]: 27% and 22% | Total Cell Count [3]: 1034 and 989 | Population Apoptotic (%) [4]: 50% and 54% | Population Fragmented Nuclei (%) [4]: 13% and 7% | Population Healthy Nuclei (%) [4]: 77% and 82% | Population Hoechst High Intensity Objects (%) [4]: 10% and 9% | Population Membrane Permeable-Phenotype (%) [4]: 2% and 1% | Population Mitochondria Different-Phenotype (%) [4]: 2% and 5% | Population Mitotic Cells (%) [4]: 50% and 45% | Population Normal (%) [4]: 89% and 90% | Population Pyknosed Nuclei (%) [4]: 8% and 9% | Population Tubulin-Different-Phenotype (%) [4]: 13% and 24% | Total Cell Count [4]: 1214 and 906 | Population Apoptotic (%) [5]: 13% and 14% | Population Fragmented Nuclei (%) [5]: 12% and 10% | Population Healthy Nuclei (%) [5]: 83% and 86% | Population Hoechst High Intensity Objects (%) [5]: 8% | Population Membrane Permeable-Phenotype (%) [5]: 4% and 5% | Population Mitochondria Different-Phenotype (%) [5]: 0% | Population Mitotic Cells (%) [5]: 86% and 85% | Population Normal (%) [5]: 91% | Population Pyknosed Nuclei (%) [5]: 3% | Population Tubulin-Different-Phenotype (%) [5]: 7% | Total Cell Count [5]: 2736 and 2374 | Population Apoptotic (%) [6]: 25% and 19% | Population Fragmented Nuclei (%) [6]: 25% and 22% | Population Healthy Nuclei (%) [6]: 71% and 75% | Population Hoechst High Intensity Objects (%) [6]: 9% | Population Membrane Permeable-Phenotype (%) [6]: 5% and 7% | Population Mitochondria Different-Phenotype (%) [6]: 0% | Population Mitotic Cells (%) [6]: 74% and 80% | Population Normal (%) [6]: 90% | Population Pyknosed Nuclei (%) [6]: 2% | Population Tubulin-Different-Phenotype (%) [6]: 8% and 13% | Total Cell Count [6]: 3157 and 2195

CN(C)[C@H]1CC[C@H](Nc2ncc3ncnc(Nc4ccc(F)c(Cl)c4)c3n2)CC1
Population Apoptotic (%) [1]: 46% and 50% | Population Fragmented Nuclei (%) [1]: 4% and 5% | Population Healthy Nuclei (%) [1]: 88% and 87% | Population Hoechst High Intensity Objects (%) [1]: 9% and 10% | Population Membrane Permeable-Phenotype (%) [1]: 2% and 1% | Population Mitochondria Different-Phenotype (%) [1]: 14% and 10% | Population Mitotic Cells (%) [1]: 53% and 50% | Population Normal (%) [1]: 90% and 89% | Population Pyknosed Nuclei (%) [1]: 7% | Population Tubulin-Different-Phenotype (%) [1]: 45% and 36% | Total Cell Count [1]: 608 and 681 | Population Apoptotic (%) [2]: 30% and 17% | Population Fragmented Nuclei (%) [2]: 6% and 7% | Population Healthy Nuclei (%) [2]: 82% and 79% | Population Hoechst High Intensity Objects (%) [2]: 47% and 50% | Population Membrane Permeable-Phenotype (%) [2]: 3% and 4% | Population Mitochondria Different-Phenotype (%) [2]: 6% and 5% | Population Mitotic Cells (%) [2]: 69% and 82% | Population Normal (%) [2]: 52% and 49% | Population Pyknosed Nuclei (%) [2]: 10% and 13% | Population Tubulin-Different-Phenotype (%) [2]: 33% and 29% | Total Cell Count [2]: 768 and 714 | Population Apoptotic (%) [3]: 40% and 51% | Population Fragmented Nuclei (%) [3]: 7% and 8% | Population Healthy Nuclei (%) [3]: 87% and 88% | Population Hoechst High Intensity Objects (%) [3]: 10% and 11% | Population Membrane Permeable-Phenotype (%) [3]: 2% and 1% | Population Mitochondria Different-Phenotype (%) [3]: 4% and 3% | Population Mitotic Cells (%) [3]: 60% and 48% | Population Normal (%) [3]: 89% and 88% | Population Pyknosed Nuclei (%) [3]: 4% and 2% | Population Tubulin-Different-Phenotype (%) [3]: 21% and 22% | Total Cell Count [3]: 1021 and 1110 | Population Apoptotic (%) [4]: 17% and 13% | Population Fragmented Nuclei (%) [4]: 8% and 9% | Population Healthy Nuclei (%) [4]: 82% and 77% | Population Hoechst High Intensity Objects (%) [4]: 44% and 49% | Population Membrane Permeable-Phenotype (%) [4]: 2% | Population Mitochondria Different-Phenotype (%) [4]: 2% and 4% | Population Mitotic Cells (%) [4]: 82% and 86% | Population Normal (%) [4]: 55% and 50% | Population Pyknosed Nuclei (%) [4]: 8% and 13% | Population Tubulin-Different-Phenotype (%) [4]: 24% and 21% | Total Cell Count [4]: 1161 and 1002 | Population Apoptotic (%) [5]: 17% and 35% | Population Fragmented Nuclei (%) [5]: 23% and 21% | Population Healthy Nuclei (%) [5]: 74% and 76% | Population Hoechst High Intensity Objects (%) [5]: 12% and 15% | Population Membrane Permeable-Phenotype (%) [5]: 4% and 3% | Population Mitochondria Different-Phenotype (%) [5]: 0% | Population Mitotic Cells (%) [5]: 82% and 64% | Population Normal (%) [5]: 87% and 84% | Population Pyknosed Nuclei (%) [5]: 2% and 1% | Population Tubulin-Different-Phenotype (%) [5]: 9% and 13% | Total Cell Count [5]: 2456 and 2598 | Population Apoptotic (%) [6]: 24% and 15% | Population Fragmented Nuclei (%) [6]: 22% and 17% | Population Healthy Nuclei (%) [6]: 74% | Population Hoechst High Intensity Objects (%) [6]: 36% and 42% | Population Membrane Permeable-Phenotype (%) [6]: 3% | Population Mitochondria Different-Phenotype (%) [6]: 0% | Population Mitotic Cells (%) [6]: 75% and 84% | Population Normal (%) [6]: 63% and 57% | Population Pyknosed Nuclei (%) [6]: 3% and 7% | Population Tubulin-Different-Phenotype (%) [6]: 14% and 15% | Total Cell Count [6]: 2410 and 1820
